What was measured:
Hepatocyte [1] = assay: Retention time of the compound in human hepatocytes treated with 20(S)-protopanaxadiol at 50 uM after 180 mins by liquid chromatography-electrospray ionization ion trap mass spectrometry; format: ADME, cell-based; settings: 3 h
Outline: (§1)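 Human hepatocytes (2 million cells/ml) in Williams' E medium with substrate 50 µM, 0.5% (v/v) final MeOH, 37°C for 3 h. Negative controls were substrate at 0 h and no substrate at 3 h. Quenched with equal volume acetonitrile, in duplicate. Methanol was added, then centrifugation, dry-down and reconstitution. Analysed by C8 reversed-phase LC with formic acid/methanol–ammonium acetate gradient, ESI ion trap MSⁿ, m/z 100–800.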

Liver microsome [2] = assay: Drug level in mixed human liver microsomes treated with (20S,24S)-epoxydammarane-3,12,25-triol at 50 uM after 120 mins by liquid chromatography-electrospray ionization ion trap mass spectrometry in presence of UDPGA; format: ADME; settings: 2 h
Outline: (§2)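 Pooled HLM protein 1.0 mg/ml in 50 mM Tris-HCl pH 7.4 with 10 mM MgCl₂, 2 mM UDPGA and 25 µg/mL alamethicin. Preincubated 3 min at 37°C, then started with substrate (50 µM). Run 120 min, stopped with equal volume ice-cold acetonitrile. 0 min incubations served as controls, in duplicate. Processed and analysed by LC/ESI ion trap MSⁿ.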

Liver microsome [3] = assay: Drug level in mixed human liver microsomes treated with (20S,24R)-epoxydammarane-3,12,25-triol at 50 uM after 120 mins by liquid chromatography-electrospray ionization ion trap mass spectrometry in presence of UDPGA; format: ADME; settings: 2 h; outline: as §2
[4] = Oral bioavailability in dog at 8 mg/kg; format: ADME, organism-based, Canis lupus familiaris; settings: in vivo
Liver microsome [5] = assay: Drug metabolism in mixed human liver microsomes assessed as metabolite 3 ((20S,24R)-epoxydammarane-3,12,25-triol) formation at 50 uM after 60 mins by liquid chromatography-electrospray ionization ion trap mass spectrometry; format: ADME; settings: 1 h
Outline: (§3)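 Pooled human liver microsomes, 1.0 mg/ml protein, with substrate 50 µM in 100 mM potassium phosphate pH 7.4 (final MeOH 0.1% v/v). Preincubated 3 min at 37°C, started with NADPH 2.0 mM, run 60 min, stopped with ice-cold acetonitrile. Controls lacked NADPH or substrate; duplicates. Metabolites profiled by LC/ESI ion-trap MSn.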

[6] = Drug metabolism in human hepatocytes assessed as metabolite 7-1 ((2S,3S,4S,5R,6S)-6-(2-((2S,5S)-5-((3S,5R,8R,9R,10R,12R,14R,17S)-3,12-dihydroxy-4,4,8,10,14-pentamethylhexadecahydro-1H-cyclopenta[a]phenanthren-17-yl)-5-methyltetrahydrofuran-2-yl)propan-2-yloxy)-3,4,5-trihydroxytetrahydro-2H-pyran-2-carboxylic acid) formation at 50 uM after 180 mins by liquid chromatography-electrospray ionization ion trap mass spectrometry; format: ADME, cell-based, Hepatocyte; settings: 3 h
[7] = Drug metabolism in human hepatocytes assessed as metabolite 6-2 ((3R,6S)-6-((3S,5R,8R,9R,10R,12R,14R,17S)-3,12-dihydroxy-4,4,8,10,14-pentamethylhexadecahydro-1H-cyclopenta[a]phenanthren-17-yl)-2-methylheptane-2,3,6-triol) formation at 50 uM after 180 mins by liquid chromatography-electrospray ionization ion trap mass spectrometry; format: ADME, cell-based, Hepatocyte; settings: 3 h
[8] = Drug metabolism in human hepatocytes assessed as metabolite 6 ((24S,25)-epoxydammarane-3,12,20-triol formation at 50 uM after 180 mins by liquid chromatography-electrospray ionization ion trap mass spectrometry; format: ADME, cell-based, Hepatocyte; settings: 3 h
[9] = Oral bioavailability in rat at 25 mg/kg; format: ADME, organism-based; settings: in vivo
[10] = Drug metabolism in human hepatocytes assessed as metabolite 7-2 ((2S,3S,4S,5R,6S)-6-(2-((2R,5S)-5-((3S,5R,8R,9R,10R,12R,14R,17S)-3,12-dihydroxy-4,4,8,10,14-pentamethylhexadecahydro-1H-cyclopenta[a]phenanthren-17-yl)-5-methyltetrahydrofuran-2-yl)propan-2-yloxy)-3,4,5-trihydroxytetrahydro-2H-pyran-2-carboxylic acid) formation at 50 uM after 180 mins by liquid chromatography-electrospray ionization ion trap mass spectrometry; format: ADME, cell-based, Hepatocyte; settings: 3 h
[11] = Drug metabolism in human hepatocytes assessed as metabolite 6-1 ((3S,6S)-6-((3S,5R,8R,9R,10R,12R,14R,17S)-3,12-dihydroxy-4,4,8,10,14-pentamethylhexadecahydro-1H-cyclopenta[a]phenanthren-17-yl)-2-methylheptane-2,3,6-triol) formation at 50 uM after 180 mins by liquid chromatography-electrospray ionization ion trap mass spectrometry; format: ADME, cell-based, Hepatocyte; settings: 3 h
Liver microsome [12] = assay: Drug metabolism in mixed human liver microsomes assessed as metabolite 6 ((24S,25)-epoxydammarane-3,12,20-triol formation at 50 uM after 60 mins by liquid chromatography-electrospray ionization ion trap mass spectrometry; format: ADME; settings: 1 h; outline: as §3
[13] = Retention time of the compound at 100 uM measured after 60 mins by liquid chromatography-electrospray ionization ion trap mass spectrometry in presence of 10 uM 3-chloroperoxybenzoic acid; format: physicochemical; settings: 1 h
Outline: (§4)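 PPD 100 µM oxidised chemically with m-CPBA 10 µM in CH₂Cl₂, stirred at room temperature for 15 and 60 min. Mixture poured into Na₂CO₃-saturated ice water and extracted three times with ether before LC/MS analysis.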

Liver microsome [14] = assay: Drug metabolism in mixed human liver microsomes assessed as metabolite 2 ((20S,24S)-epoxydammarane-3,12,25-triol) formation at 50 uM after 60 mins by liquid chromatography-electrospray ionization ion trap mass spectrometry; format: ADME; settings: 1 h; outline: as §3
[15] = Drug excretion in Sprague-Dawley rat feces assessed as metabolite 3 ((20S,24R)-epoxydammarane-3,12,25-triol) level at 100 mg/kg/day, po qd for 11 days administered via gavage by liquid chromatography-electrospray ionization ion trap mass spectrometry; format: ADME, organism-based; design: route oral; settings: in vivo, 264 h
Outline: (§5)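 Rats given PPD by gavage at 100 mg/kg/day once daily for 11 days, as a 10 mg/ml solution in 0.5% carboxymethyl cellulose sodium, 0.5% polysorbate-80 and 99% saline; 20 rats housed singly in metabolic cages. Feces collected over 0–288 h and frozen at -20°C; blank feces taken before dosing.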

Liver microsome [16] = assay: Drug metabolism in mixed human liver microsomes assessed as metabolite 4 ((20S,24S)-epoxydammarane-12,25-diol-3-one) formation at 50 uM after 60 mins by liquid chromatography-electrospray ionization ion trap mass spectrometry; format: ADME; settings: 1 h; outline: as §3
Liver microsome [17] = assay: Drug metabolism in mixed human liver microsomes assessed as glucuronide conjugate metabolite level at 50 uM after 120 mins by liquid chromatography-electrospray ionization ion trap mass spectrometry in presence of UDPGA; format: ADME; settings: 2 h
Outline: (§6)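 Pooled human liver microsomes, 1.0 mg/ml protein, in 50 mM Tris-HCl pH 7.4 with 10 mM MgCl₂, 2 mM UDPGA and 25 µg/mL alamethicin. Preincubated 3 min at 37°C, started with substrate 50 µM (final MeOH 0.1%), run 120 min, stopped with ice-cold acetonitrile. Time-0 controls; duplicates. Analysed by LC/ESI ion-trap MSn.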

[18] = Drug metabolism in human hepatocytes assessed as metabolite 3 ((20S,24R)-epoxydammarane-3,12,25-triol) formation at 50 uM after 180 mins by liquid chromatography-electrospray ionization ion trap mass spectrometry; format: ADME, cell-based, Hepatocyte; settings: 3 h
[19] = Drug metabolism in human hepatocytes assessed as metabolite 5 ((20S,24R)-epoxydammarane-12,25-diol-3-one) formation at 50 uM after 180 mins by liquid chromatography-electrospray ionization ion trap mass spectrometry; format: ADME, cell-based, Hepatocyte; settings: 3 h
[20] = Drug excretion in Sprague-Dawley rat feces assessed as metabolite 4 ((20S,24S)-epoxydammarane-12,25-diol-3-one) level at 100 mg/kg/day, po qd for 11 days administered via gavage by liquid chromatography-electrospray ionization ion trap mass spectrometry; format: ADME, organism-based; design: route oral; settings: in vivo, 264 h; outline: as §5
[21] = Drug excretion in Sprague-Dawley rat feces assessed as metabolite 5 ((20S,24R)-epoxydammarane-12,25-diol-3-one) level at 100 mg/kg/day, po qd for 11 days administered via gavage by liquid chromatography-electrospray ionization ion trap mass spectrometry; format: ADME, organism-based; design: route oral; settings: in vivo, 264 h; outline: as §5
Liver microsome [22] = assay: Drug metabolism in mixed human liver microsomes assessed as metabolite 5 ((20S,24R)-epoxydammarane-12,25-diol-3-one) formation at 50 uM after 60 mins by liquid chromatography-electrospray ionization ion trap mass spectrometry; format: ADME; settings: 1 h; outline: as §3
[23] = Drug metabolism in human hepatocytes assessed as metabolite 4 ((20S,24S)-epoxydammarane-12,25-diol-3-one) formation at 50 uM after 180 mins by liquid chromatography-electrospray ionization ion trap mass spectrometry; format: ADME, cell-based, Hepatocyte; settings: 3 h
[24] = Drug metabolism in human hepatocytes assessed as metabolite 2 ((20S,24S)-epoxydammarane-3,12,25-triol) formation at 50 uM after 180 mins by liquid chromatography-electrospray ionization ion trap mass spectrometry; format: ADME, cell-based, Hepatocyte; settings: 3 h
[25] = Drug excretion in Sprague-Dawley rat feces assessed as metabolite 2 ((20S,24S)-epoxydammarane-3,12,25-triol) level at 100 mg/kg/day, po qd for 11 days administered via gavage by liquid chromatography-electrospray ionization ion trap mass spectrometry; format: ADME, organism-based; design: route oral; settings: in vivo, 264 h; outline: as §5
Hepatocyte [26] = assay: Drug level in human hepatocytes treated with 20(S)-protopanaxadiol at 50 uM after 180 mins by liquid chromatography-electrospray ionization ion trap mass spectrometry; format: ADME, cell-based; settings: 3 h; outline: as §1
Liver microsome [27] = assay: Retention time of the compound in mixed human liver microsomes treated with 20(S)-protopanaxadiol at 50 uM after 60 mins by liquid chromatography-electrospray ionization ion trap mass spectrometry; format: ADME; settings: 1 h
Outline: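 Pooled HLM protein 1.0 mg/ml with substrate 50 µM in 100 mM potassium phosphate pH 7.4, 0.1% (v/v) final MeOH. Preincubated 3 min at 37°C, started with 2.0 mM NADPH, incubated 60 min. Stopped with equal volume ice-cold acetonitrile. Controls lacked NADPH or substrate, in duplicate. Analysed on C8 reversed-phase column, formic acid methanol/ammonium acetate gradient, ESI ion trap MSⁿ.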

[28] = Drug excretion in Sprague-Dawley rat feces treated with 20(S)-protopanaxadiol at 100 mg/kg/day, po qd for 11 days administered via gavage by liquid chromatography-electrospray ionization ion trap mass spectrometry; format: ADME, organism-based; design: route oral; settings: in vivo, 264 h
Outline: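 PPD given by gavage at 10 mg/ml in 0.5% carboxymethyl cellulose sodium, 0.5% polysorbate-80 and 99% saline; 20 rats, one per metabolic cage. Feces collected over 0–288 h (48 h after last dose), blanks taken before dosing, frozen at -20°C.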

Liver microsome [29] = assay: Drug metabolism in mixed human liver microsomes assessed as metabolite 7-1 ((2S,3S,4S,5R,6S)-6-(2-((2S,5S)-5-((3S,5R,8R,9R,10R,12R,14R,17S)-3,12-dihydroxy-4,4,8,10,14-pentamethylhexadecahydro-1H-cyclopenta[a]phenanthren-17-yl)-5-methyltetrahydrofuran-2-yl)propan-2-yloxy)-3,4,5-trihydroxytetrahydro-2H-pyran-2-carboxylic acid) formation at 50 uM after 120 mins by liquid chromatography-electrospray ionization ion trap mass spectrometry in presence of UDPGA; format: ADME; outline: as §6
[30] = Retention time of the compound treated with 20(S)-protopanaxadiol at 100 uM measured after 60 mins by liquid chromatography-electrospray ionization ion trap mass spectrometry in presence of 10 uM 3-chloroperoxybenzoic acid; format: physicochemical; settings: 1 h; outline: as §4

In the case of CC(C)(O)[C@H](O)CC[C@](C)(O)[C@H]1CC[C@]2(C)[C@@H]1[C@H](O)C[C@@H]1[C@@]3(C)CC[C@H](O)C(C)(C)[C@@H]3CC[C@]12C, the Retention_time (Hepatocyte [1]) is reported as 15.8 min.
For CC(C)(O[C@@H]1O[C@H](C(=O)O)[C@@H](O)[C@H](O)[C@H]1O)[C@@H]1CC[C@@](C)([C@H]2CC[C@]3(C)[C@@H]2[C@H](O)C[C@@H]2[C@@]4(C)CC[C@H](O)C(C)(C)[C@@H]4CC[C@]23C)O1, the Drug metabolism (Liver microsome [2]) was “metabolite_detected” and the Retention_time (Hepatocyte [1]) was 16 min.
For CC(C)(O[C@@H]1O[C@H](C(=O)O)[C@@H](O)[C@H](O)[C@H]1O)[C@H]1CC[C@@](C)([C@H]2CC[C@]3(C)[C@@H]2[C@H](O)C[C@@H]2[C@@]4(C)CC[C@H](O)C(C)(C)[C@@H]4CC[C@]23C)O1, the Retention_time (Hepatocyte [1]) was 16.9 min and the Drug metabolism (Liver microsome [3]) was “metabolite_detected”.
For CC(C)=CCC[C@](C)(O)[C@H]1CC[C@]2(C)[C@@H]1[C@H](O)C[C@@H]1[C@@]3(C)CC[C@H](O)C(C)(C)[C@@H]3CC[C@]12C, the bioavailability [4] was 9.6%, the Drug metabolism (Liver microsome [5]) was “metabolite_detected” and the Drug metabolism [6] was “metabolite_detected”. For the same compound, the Drug metabolism [7] was “metabolite_detected”, the Drug metabolism [8] was “metabolite_detected” and the bioavailability [9] was 31%. For the same compound, the Drug metabolism [10] was “metabolite_detected”, the Drug metabolism [11] was “metabolite_detected” and the Drug metabolism (Liver microsome [12]) was “metabolite_detected”. The Retention_time [13] was 22.3 min, the Drug metabolism (Liver microsome [14]) was “metabolite_detected” and the Drug excretion [15] was “metabolite_detected”. For the same compound, the Drug metabolism (Liver microsome [16]) was “metabolite_detected”, the Drug metabolism (Liver microsome [17]) was “metabolite_not_detected” and the Drug metabolism [18] was “metabolite_detected”. The Drug metabolism [19] was “metabolite_detected”, the Drug excretion [20] was “metabolite_detected” and the Drug excretion [21] was “metabolite_detected”. For the same compound, the Drug metabolism (Liver microsome [22]) was “metabolite_detected”, the Drug metabolism [23] was “metabolite_detected” and the Drug metabolism [24] was “metabolite_detected”. The Drug excretion [25] was “metabolite_detected”.
For CC(C)(O)[C@@H]1CC[C@@](C)([C@H]2CC[C@]3(C)[C@@H]2[C@H](O)C[C@@H]2[C@@]4(C)CC[C@H](O)C(C)(C)[C@@H]4CC[C@]23C)O1, the Drug metabolism (Hepatocyte [26]) was “metabolite_detected”, the Retention_time (Liver microsome [27]) was 19.2 min and the Drug excretion [28] was “metabolite_detected”. For the same compound, the Drug metabolism (Liver microsome [29]) was “metabolite_detected” and the Retention_time [30] was 19.2 min.

Source: ChEMBL document CHEMBL3525992, “Identification of 20(S)-protopanaxadiol metabolites in human liver microsomes and human hepatocytes” (Drug Metab Dispos, 2011)
